We go through five compounds from ChEMBL document CHEMBL4732216, “Design and Characterization of an Intracellular Covalent Ligand for CC Chemokine Receptor 2” (J Med Chem, 2021).

Calls of active or inactive are those of the source. No cut-off for these calls is given here.

Data set [1] addresses T1, C-C chemokine receptor type 2 (Homo sapiens, UniProt P41597). Description: Displacement of [3H]-CCR2-RA from human CCR2b expressed in human U2OS cell membranes incubated for 2 hrs by scintillation counting method. To be noted: for Activity: Cell membrane, filed as antagonist. In a few lines:
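U2OS-CCR2 membranes (5–30 μg protein) in 50 mM Tris-HCl pH 7.4, 5 mM MgCl2, 0.1% CHAPS. Coincubation 2 h at 25 °C with competitor 0.01 nM–10 μM and ~6 nM [3H]-CCR2-RA. Nonspecific binding with 10 μM JNJ-27141491. GF/B filtration, scintillation counting, IC50 by sigmoidal fit, Ki by Cheng–Prusoff.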
For orientation: Displacement assays read how much labelled ligand stays bound in the presence of the test substance.

The target of data set [2] is T1, C-C chemokine receptor type 2. Description: Displacement of [3H]-CCR2-RA-(R) from human CCR2b expressed in human U2OS cell membranes assessed as radio ligand binding recovery at 10 times IC50 incubated for 2 hrs after pre-treatment with iodoacetamide for 30 mins and followed by extensive washing and centrifugation cycles before addition of [3H]-CCR2-RA-[R] for 2 hrs by scintillation counting method. To be noted: Cell membrane.
Target sequence in this assay (P41597 whole entry, looked up): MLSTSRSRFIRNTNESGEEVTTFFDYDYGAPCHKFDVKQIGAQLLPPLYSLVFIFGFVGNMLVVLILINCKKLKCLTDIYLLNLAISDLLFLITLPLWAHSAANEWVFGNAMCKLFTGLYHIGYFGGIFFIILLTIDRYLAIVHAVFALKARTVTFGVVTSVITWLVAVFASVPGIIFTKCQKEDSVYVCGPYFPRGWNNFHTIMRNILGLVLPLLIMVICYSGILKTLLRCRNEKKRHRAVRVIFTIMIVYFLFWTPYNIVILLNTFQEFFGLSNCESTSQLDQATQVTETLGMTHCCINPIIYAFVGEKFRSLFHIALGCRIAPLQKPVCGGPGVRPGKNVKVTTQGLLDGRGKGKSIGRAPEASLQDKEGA

The subject of data set [3] is CHO. Description: Displacement of [3H]-CCR2-RA-(R) from human CCR2 C75S mutant expressed in CHO cell membranes assessed as radio ligand binding recovery at 10 times IC50 incubated for 2 hrs followed by extensive washing and centrifugation cycles before addition of [3H]-CCR2-RA-[R] for 2 hrs by scintillation counting method. To be noted: Cell membrane.
The test system of data set [4] is CHO. Description: Displacement of [3H]-CCR2-RA-(R) from human CCR2 C232S mutant expressed in CHO cell membranes assessed as radio ligand binding recovery at 10 times IC50 incubated for 2 hrs followed by extensive washing and centrifugation cycles before addition of [3H]-CCR2-RA-[R] for 2 hrs by scintillation counting method. Conditions: Cell membrane.
Data set [5] deals with T1, C-C chemokine receptor type 2. Description: Antagonist activity at human CCR2 expressed in human U2OS cell membranes as inhibition of [35S]GTPgammaS binding pre-incubated for 30 mins before CCL2 stimulation and followed by further incubation for 90 mins by scintillation counting method. Type of data set: functional. Conditions: for inhibition: Cell membrane, filed as antagonist. In a few lines: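 Preincubation 30 min at 25 °C with increasing ligand plus EC80 CCL2 (20 nM). [35S]GTPγS 0.3 nM added for 90 min at 25 °C, then filtration and scintillation counting. Basal without ligand/chemokine; pIC50 by sigmoidal fit.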

Data set [6] can be described thus: GSH reactivity at 1 mM in presence of 80 uM reduced glutathione measured at 37 degC for over 4 hrs. Type of data set: physicochemical. Conditions: 1000 µM.
The target in data set [7] is T1, C-C chemokine receptor type 2. Description: Displacement of [3H]-CCR2-RA-(R) from human CCR2b expressed in human U2OS cell membranes pre-incubated for 4 hrs before radio ligand addition and measured after 20 mins by scintillation counting method. The arrangement: species or system Cell membrane.
Target sequence in this assay (P41597 whole entry): as the sequence (P41597 whole entry, looked up) above
Data set [8] deals with CHO. Description: Displacement of [3H]-CCR2-RA-(R) from human CCR2 C70S mutant expressed in CHO cell membranes assessed as radio ligand binding recovery at 10 times IC50 incubated for 2 hrs followed by extensive washing and centrifugation cycles before addition of [3H]-CCR2-RA-[R] for 2 hrs by scintillation counting method. To be noted: Cell membrane.
Data set [9] in a line: Stability in pH 7.4 Tris-HCl containing 5 mM MgCl2 and 0.1% CHAPS assessed as intact compound level measured at room temperature. Type of data set: physicochemical. To be noted: buffer, pH 7.4, 5000 µM.
Data set [10] can be described thus: Displacement of [3H]-CCR2-RA-[R] from human CCR2 C232S mutant expressed in CHO cell membranes incubated for 2 hrs by scintillation counting method. Also on record: species or system Cell membrane.
Data set [11] deals with T1, C-C chemokine receptor type 2. Description: Displacement of [3H]-CCR2-RA-(R) from human CCR2b expressed in human U2OS cell membranes assessed as radio ligand binding recovery at 10 times IC50 incubated for 2 hrs after pre-treatment with N-ethylmaleimide for 30 mins and followed by extensive washing and centrifugation cycles before addition of [3H]-CCR2-RA-[R] for 2 hrs by scintillation counting method. To be noted: Cell membrane.
Target sequence in this assay (P41597 whole entry, looked up): as above

The test system of data set [12] is CHO. Description: Displacement of [3H]-CCR2-RA-(R) from human CCR2 […] mutant expressed in CHO cell membranes assessed as radio ligand binding recovery at 10 times IC50 incubated for 2 hrs followed by extensive washing and centrifugation cycles before addition of [3H]-CCR2-RA-[R] for 2 hrs by scintillation counting method. Conditions: Cell membrane.

Data set [13] has as its target T1, C-C chemokine receptor type 2. Description: Displacement of [3H]-CCR2-RA-(R) from wild type human CCR2 expressed in CHO cell membranes assessed as radio ligand binding recovery at 10 times IC50 incubated for 2 hrs followed by extensive washing and centrifugation cycles before addition of [3H]-CCR2-RA-[R] for 2 hrs by scintillation counting method. Conditions: Cell membrane, filed as antagonist.
Target sequence in this assay (P41597 whole entry, looked up): as above

For data set [14], the target named is T2, C-C chemokine receptor type 1 (Homo sapiens, UniProt P32246).
T2 sequence (P32246 whole entry): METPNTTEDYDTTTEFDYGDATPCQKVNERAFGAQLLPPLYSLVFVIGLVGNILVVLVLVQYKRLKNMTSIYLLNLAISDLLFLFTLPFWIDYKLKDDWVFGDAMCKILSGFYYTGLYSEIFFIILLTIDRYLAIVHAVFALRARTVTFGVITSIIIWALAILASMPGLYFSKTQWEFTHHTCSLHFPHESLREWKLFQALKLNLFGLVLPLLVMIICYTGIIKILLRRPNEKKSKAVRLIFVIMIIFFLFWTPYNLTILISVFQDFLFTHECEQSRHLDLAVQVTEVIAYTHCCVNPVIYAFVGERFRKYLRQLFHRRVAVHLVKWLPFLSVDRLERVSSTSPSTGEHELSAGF
Description: Antagonist activity at human CCR1 expressed in human U2OS cell membranes as inhibition of [35S]GTPgammaS binding pre-incubated for 30 mins before CCL3 stimulation and followed by further incubation for 90 mins by scintillation counting method. The class given is functional, Cell membrane.

Data set [15] has as its target T1, C-C chemokine receptor type 2. Description: Antagonist activity at human CCR2 expressed in HEK293 cells assessed as inhibition of beta-arrestin recruitment pre-incubated for 20 mins followed by drug wash out before CCL2 stimulation and followed by further incubation for 90 mins by NanoBiT CCR2 assay based.
Target sequence in this assay (P41597 whole entry): as the sequence (P41597 whole entry, looked up) above
The nature of data set [16]: Displacement of [3H]-CCR2-RA-[R] from human CCR2 C70S mutant expressed in CHO cell membranes incubated for 2 hrs by scintillation counting method. The arrangement: species or system Cell membrane.
Data set [17] has as its target T1, C-C chemokine receptor type 2. Description: Displacement of [3H]-CCR2-RA-(R) from human CCR2b expressed in human U2OS cell membranes assessed as radio ligand binding recovery at 10 times IC50 incubated for 2 hrs followed by extensive washing and centrifugation cycles before addition of [3H]-CCR2-RA-[R] for 2 hrs by scintillation counting method. To be noted: Cell membrane, filed as antagonist.
Target sequence in this assay (P41597 whole entry, looked up): as the sequence (P41597 whole entry, looked up) above

Data set [18] has the same target. Description: Ratio of IC50 for antagonist activity at human CCR2 expressed in HEK293 cells assessed as inhibition of beta-arrestin recruitment pre-incubated for 20 mins followed by drug wash out before CCL2 stimulation and followed by further incubation for 90 mins by NanoBiT CCR2 assay to IC50 for antagonist activity at human CCR2 expressed in HEK293 cells assessed as inhibition of beta-arrestin recruitment pre-incubated for 20 mins before CCL2 stimulation and followed by further incubation for 90 mins by NanoBiT CCR2 assay. On the technique in general: Arrestin recruitment assays detect the binding of arrestin to an activated receptor.
Target sequence in this assay (P41597 whole entry, looked up): as the sequence (P41597 whole entry, looked up) above

The target is the same in data set [19]. Description: Antagonist activity at human CCR2 expressed in human U2OS cell membranes as [35S]GTPgammaS binding level at 250 nM pre-incubated for 30 mins before CCL2 stimulation and followed by further incubation for 90 mins by scintillation counting method relative to control. The class given is functional. The arrangement: scale not given: the % may be the effect or the level left. Conditions: Cell membrane, filed as antagonist. In a few lines:
(§1)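 U2OS-CCR2 membranes (40 μg) preincubated with or without single compound concentration (600 or 250 nM) in 50 mM Tris-HCl pH 7.4/5 mM MgCl2, then four centrifugation/wash cycles (unwashed: final spin only). Resuspended in buffer with NaCl, EDTA, BSA, saponin 0.5 mg/mL, GDP 10 μM and 20 nM CCL2. 30 min at 25 °C, then [35S]GTPγS 0.3 nM 90 min, filtration; expressed relative to CCL2 alone.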
Target sequence in this assay (P41597 whole entry, looked up): as the sequence (P41597 whole entry, looked up) above

A short description of data set [20]: Displacement of [3H]-CCR2-RA-[R] from human CCR2 C75S mutant expressed in CHO cell membranes incubated for 2 hrs by scintillation counting method. The arrangement: species or system Cell membrane.
A short description of data set [21]: Displacement of [3H]-CCR2-RA-[R] from human CCR2 C70S/C75S/C232S mutant expressed in CHO cell membranes incubated for 2 hrs by scintillation counting method. The arrangement: species or system Cell membrane.
Data set [22] addresses T1, C-C chemokine receptor type 2. Description: Antagonist activity at human CCR2 expressed in HEK293 cells assessed as inhibition of beta-arrestin recruitment pre-incubated for 20 mins before CCL2 stimulation and followed by further incubation for 90 mins by NanoBiT CCR2 assay based.
Target sequence in this assay (P41597 whole entry): as the sequence (P41597 whole entry, looked up) above
Data set [23] shares this target. Description: Antagonist activity at human CCR2 expressed in human U2OS cell membranes as [35S]GTPgammaS binding level at 250 nM pre-incubated for 30 mins followed by drug wash out before CCL2 stimulation and followed by further incubation for 90 mins by scintillation counting method relative to control. Conditions: Cell membrane, filed as antagonist. The arrangement: scale not given: the % may be the effect or the level left. The class given is functional. In outline:
as §1
In general terms: GTPγS is a poorly hydrolysed GTP analogue; its binding reports G protein activation.

Data set [24] shares this target. Description: Displacement of [3H]-CCR2-RA-(R) from human CCR2b expressed in human U2OS cell membranes pre-incubated for 0 hrs before radio ligand addition and measured after 20 mins by scintillation counting method. The arrangement: species or system Cell membrane.
Target sequence in this assay (P41597 whole entry): as the sequence (P41597 whole entry, looked up) above
Data set [25] has the same target. Description: Displacement of [3H]-CCR2-RA-[R] from wild type human CCR2 expressed in CHO cell membranes incubated for 2 hrs by scintillation counting method. Also on record: species or system Cell membrane.
Target sequence in this assay (P41597 whole entry): as the sequence (P41597 whole entry, looked up) above

For the compound `C=CC(=O)NCCNC(=O)c1ccc(Oc2ccc(Cl)cc2NS(=O)(=O)c2ccc(Cl)c(C(F)(F)F)c2)cc1`, the Activity entry in data set [1] was “Dose-dependent effect”. Also, the Ki in [1] (read-out: Ki) was 22 nM.

In the case of `O=C(NCCNC(=O)c1ccc(S(=O)(=O)F)cc1)c1ccc(Oc2ccc(Cl)cc2NS(=O)(=O)c2ccc(Cl)c(C(F)(F)F)c2)cc1`, the Activity entry in data set [1] is “Dose-dependent effect”. In addition, the Ki in [1] (read-out: Ki) was 89 nM; in [1] (read-out: pKi (converted)), 63.1 nM.

As for `O=C(O)c1ccc(Oc2ccc(Cl)cc2NS(=O)(=O)c2ccc(Cl)c(Cl)c2)cc1`, the Activity in data set [2] was 104%; with CHO [3] it was 100%; in the data set with CHO [4], 100%; with CHO [8], 100%; in [1], “Dose-dependent effect”. Besides, the inhibition entry in data set [5] is “Dose-dependent effect”. The Stabilty result was “Unstable” in data set [6] and more than 6 h in data set [9]. Further, in [7] (read-out: pKi (converted)), the Ki is 6.31 nM. Besides, the pIC50 (usually the negative decadic logarithm of the IC50, by convention in mol/L) in [10] stood at 7.9. Also, the result (in data set [11]; in the data set on CHO [12]) was inactive.

For `O=C(NCCN=C=S)c1ccc(Oc2ccc(Cl)cc2NS(=O)(=O)c2ccc(Cl)c(C(F)(F)F)c2)cc1`, the Activity result in [1] was “Dose-dependent effect”. Besides, the Ki in [1] (read-out: Ki) was found to be 31 nM.

For `N#CSCCNC(=O)c1ccc(Oc2ccc(Cl)cc2NS(=O)(=O)c2ccc(Cl)c(C(F)(F)F)c2)cc1`, the Activity is 93% in data set [2]; 9% in data set [13]; 30% with CHO [3] (filed as antagonist); 27% in [17]; “Dose-dependent effect” in [1]; -5% in data set [19]. In addition, the Activity in data set [23] is -24%. Also, the IC50 in [14] is 5010 nM; in data set [15], 10 nM; in [5] it was 33 nM; in [10], 1 nM; in data set [20] it was 5 nM; in data set [21], 16 nM. In addition, the IC50 was 4 nM in data set [22], 2 nM in [25] (read-out: IC50) and 1.58 nM in data set [25] (read-out: pIC50 (converted)). The outcome in the data set on CHO [4] (filed as antagonist) and in the data set on CHO [8] (filed as antagonist) was Active. Also, the inhibition result in data set [5] was “Dose-dependent effect”. The pIC50 in data set [16] is reported as 8.4; in data set [10], 8.8; in data set [20] it was 8.4; in data set [21], 7.8. The Stabilty result in data set [6] was “Stable”; in [9], more than 6 h. Further, the Ki in data set [7] (read-out: Ki) was 0.7 nM; in data set [1] (read-out: Ki) it was 4 nM; in data set [24] (read-out: Ki) it was 2.4 nM; in data set [24] (read-out: pKi (converted)), 2 nM. Further, the Ratio IC50 in data set [18] worked out at 2.5. The outcome (in [11]; with CHO [12]) was inactive.
